ChEMBL document CHEMBL3774311, “Synthesis and in vitro antitumour activity of tiazofurin analogues with nitrogen functionalities at the C-2' position” (Eur J Med Chem, 2016)

What was measured:
K562 [1] = assay: Induction of specific necrosis in human K562 cells after 24 hrs by annexin V-FITC/propidium iodide staining based flow cytometry; format: functional; set-up: concentration or dose not given beside the values
Method in brief: (§1)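 K562 cells treated 24 or 72 h, double-stained with Annexin V-FITC/PI and analysed by flow cytometry to give percentages of live, apoptotic and necrotic cells; apoptotic and necrotic responses expressed as specific apoptosis or specific necrosis (%).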

MCF7 = assay: Antiproliferative activity against human MCF7 cells after 72 hrs by MTT assay; format: functional, cell-based; conditions: MCF7, 72 h
Method in brief: (§2)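 Human tumour lines and MRC-5 foetal lung fibroblasts (normal-cell comparator) exposed to compounds for 72 h; viability read by standard MTT assay. IC50 taken as concentration inhibiting growth by 50% versus untreated control; means of three independent experiments, coefficients of variation under 10%.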

K562 [2] = assay: Induction of apoptosis in human K562 cells assessed as cleaved PARP level after 24 hrs by Western blotting method (reference value: 36.17%); format: functional
K562 [3] = assay: Induction of apoptosis in human K562 cells assessed as living cells after 24 hrs by annexin V-FITC/propidium iodide staining based flow cytometry (reference value: 85.85%); format: functional; method in brief: as §1
K562 [4] = assay: Induction of cell cycle arrest in human K562 cells assessed as accumulation at S phase after 24 hrs by propidium iodide staining-based flow cytometry (reference value: 48.38%); format: functional
Method in brief: (§3)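 Exponentially growing K562 cells treated 24 or 72 h; cells stained with propidium iodide and cell-cycle distribution (sub-G1, G0/G1, S, G2/M, %) measured by flow cytometry; untreated cells as control.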

K562 [5] = assay: Induction of apoptosis in human K562 cells assessed as Bcl2 protein level after 72 hrs by Western blotting method (reference value: 7.90%); format: functional
K562 [6] = assay: Induction of apoptosis in human K562 cells assessed as necrotic cells after 24 hrs by annexin V-FITC/propidium iodide staining based flow cytometry (reference value: 1.50%); format: functional; method in brief: as §1
K562 [7] = assay: Induction of cell cycle arrest in human K562 cells assessed as accumulation at G0/G1 phase after 72 hrs by propidium iodide staining-based flow cytometry (reference value: 45.92%); format: functional; method in brief: as §3
K562 [8] = assay: Induction of apoptosis in human K562 cells assessed as Bax protein level after 24 hrs by Western blotting method (reference value: 16.13%); format: functional
K562 [9] = assay: Induction of cell cycle arrest in human K562 cells assessed as accumulation at Sub-G1 phase after 72 hrs by propidium iodide staining-based flow cytometry (reference value: 3.04%); format: functional; method in brief: as §3
K562 [10] = assay: Induction of apoptosis in human K562 cells assessed as Bax protein level after 72 hrs by Western blotting method (reference value: 32.81%); format: functional
K562 [11] = assay: Induction of cell cycle arrest in human K562 cells assessed as accumulation at S phase after 72 hrs by propidium iodide staining-based flow cytometry (reference value: 35.73%); format: functional; method in brief: as §3
K562 [12] = assay: Induction of specific necrosis in human K562 cells after 72 hrs by annexin V-FITC/propidium iodide staining based flow cytometry; format: functional; set-up: concentration or dose not given beside the values; method in brief: as §1
[13] = Antiproliferative activity against human HL60 cells after 72 hrs by MTT assay; format: functional, cell-based, HL-60; method in brief: as §2
K562 [14] = assay: Induction of apoptosis in human K562 cells assessed as necrotic cells after 72 hrs by annexin V-FITC/propidium iodide staining based flow cytometry (reference value: 7.23%); format: functional; method in brief: as §1
K562 [15] = assay: Induction of apoptosis in human K562 cells assessed as late apoptotic cells after 72 hrs by annexin V-FITC/propidium iodide staining based flow cytometry (reference value: 5.24%); format: functional; method in brief: as §1
K562 [16] = assay: Induction of specific apoptosis in human K562 cells after 24 hrs by annexin V-FITC/propidium iodide staining based flow cytometry; format: functional; set-up: concentration or dose not given beside the values; method in brief: as §1
K562 [17] = assay: Induction of cell cycle arrest in human K562 cells assessed as accumulation at Sub-G1 phase after 24 hrs by propidium iodide staining-based flow cytometry (reference value: 1.05%); format: functional; method in brief: as §3
MRC5 = assay: Cytotoxicity against human MRC5 cells after 72 hrs by MTT assay; format: cell-based; conditions: MRC5, 72 h; method in brief: as §2
K562 [18] = assay: Antiproliferative activity against human K562 cells after 72 hrs by MTT assay; format: functional, cell-based; method in brief: as §2
Raji = assay: Antiproliferative activity against human Raji cells after 72 hrs by MTT assay; format: functional, cell-based; method in brief: as §2
K562 [19] = assay: Induction of cell cycle arrest in human K562 cells assessed as accumulation at G2/M phase after 24 hrs by propidium iodide staining-based flow cytometry (reference value: 14.29%); format: functional; method in brief: as §3
K562 [20] = assay: Induction of specific apoptosis in human K562 cells after 72 hrs by annexin V-FITC/propidium iodide staining based flow cytometry; format: functional; set-up: concentration or dose not given beside the values; method in brief: as §1
K562 [21] = assay: Induction of apoptosis in human K562 cells assessed as caspase 3 level after 72 hrs by Western blotting method (reference value: 17.05%); format: functional
HeLa = assay: Antiproliferative activity against human HeLa cells after 72 hrs by MTT assay; format: functional, cell-based; method in brief: as §2
K562 [22] = assay: Induction of cell cycle arrest in human K562 cells assessed as accumulation at G0/G1 phase after 24 hrs by propidium iodide staining-based flow cytometry (reference value: 36.28%); format: functional; method in brief: as §3
K562 [23] = assay: Induction of apoptosis in human K562 cells assessed as caspase 3 level after 24 hrs by Western blotting method (reference value: 42.77%); format: functional
K562 [24] = assay: Induction of apoptosis in human K562 cells assessed as Bcl2 protein level after 24 hrs by Western blotting method (reference value: 22.81%); format: functional
K562 [25] = assay: Induction of apoptosis in human K562 cells assessed as living cells after 72 hrs by annexin V-FITC/propidium iodide staining based flow cytometry (reference value: 84.31%); format: functional; method in brief: as §1
K562 [26] = assay: Induction of apoptosis in human K562 cells assessed as early apoptotic cells after 24 hrs by annexin V-FITC/propidium iodide staining based flow cytometry (reference value: 8.09%); format: functional; method in brief: as §1
K562 [27] = assay: Induction of apoptosis in human K562 cells assessed as early apoptotic cells after 72 hrs by annexin V-FITC/propidium iodide staining based flow cytometry (reference value: 3.22%); format: functional; method in brief: as §1
Jurkat = assay: Antiproliferative activity against human Jurkat cells after 72 hrs by MTT assay; format: functional, cell-based; method in brief: as §2
K562 [28] = assay: Induction of apoptosis in human K562 cells assessed as late apoptotic cells after 24 hrs by annexin V-FITC/propidium iodide staining based flow cytometry (reference value: 4.58%); format: functional; method in brief: as §1
K562 [29] = assay: Induction of apoptosis in human K562 cells assessed as cleaved PARP level after 72 hrs by Western blotting method (reference value: 18.36%); format: functional
K562 [30] = assay: Induction of cell cycle arrest in human K562 cells assessed as accumulation at G2/M phase after 72 hrs by propidium iodide staining-based flow cytometry (reference value: 15.31%); format: functional; method in brief: as §3
HT-29 = assay: Antiproliferative activity against human HT-29 cells after 72 hrs by MTT assay; format: functional, cell-based; conditions: HT-29, 72 h; method in brief: as §2
[31] = Antiproliferative activity against human HL60 cells after 24 hrs; format: functional, cell-based; conditions: HL-60, 24 h

Row | IC50 (MCF7) [nM] | Structure (SMILES) | Activity (K562 [1]) [%] | Activity (K562 [2]) [%] | Activity (K562 [3]) [%] | Activity (K562 [4]) [%] | Activity (K562 [5]) [%] | Activity (K562 [6]) [%] | Activity (K562 [7]) [%] | Activity (K562 [8]) [%] | Activity (K562 [9]) [%] | Activity (K562 [10]) [%] | Activity (K562 [11]) [%] | Activity (K562 [12]) [%] | Activity (K562 [14]) [%] | Activity (K562 [15]) [%] | Activity (K562 [16]) [%] | Activity (K562 [17]) [%] | IC50 (MRC5) [nM] | Activity (K562 [19]) [%] | Activity (K562 [20]) [%] | also measured
1 | > 100000 | NC(=O)c1csc([C@@H]2O[C@H](CO)[C@@H](O)[C@H]2N)n1 | 4.97 | 10.01 | 71.33 | 46.33 | 3.21 | 6.48 | 40.24 | 3.52 | 13.52 | 112.54 | 34.08 | 7.11 | 8.02 | 66.51 | 17.57 | 1.4 | > 100000 | 20.06 | 33.39 | IC50 ([13]; hl-60): 12200 nM; IC50 (K562 [18]; k562): 510 nM; IC50 (Raji; raji): 2590 nM; Activity (K562 [21]): 38.2%; IC50 (HeLa; hela): 150 nM; Activity (K562 [22]): 32.21%; Activity (K562 [23]): 22.07%; Activity (K562 [24]): 9.06%; Activity (K562 [25]): 2.92%; Activity (K562 [26]): 12.02%; Activity (K562 [27]): 22.56%; IC50 (Jurkat): > 100000 nM; Activity (K562 [28]): 10.18%; Activity (K562 [29]): 11.32%; Activity (K562 [30]): 12.16%; IC50 (HT-29): > 100000 nM
2 | 19900 | NC(=O)c1csc([C@@H]2O[C@H](CO)[C@@H](O)[C@H]2NC(=O)c2ccccc2)n1 | 11.71 | 57.9 | 53.81 | 49.13 | 15.94 | 13.22 | 44.1 | 30.99 | 11.29 | 95.1 | 34.11 | 6.86 | 7.35 | 80.99 | 29 | 6.12 | 50 | 5.67 | 50.41 | IC50 ([13]; Homo sapiens, HL-60, 72 h): 20400 nM; IC50 [31]: 120 nM; IC50 (K562 [18]; Homo sapiens, K562, 72 h): 20 nM; IC50 (Raji; Homo sapiens, Raji, 72 h): 10 nM; Activity (K562 [21]): 27.61%; IC50 (HeLa; Homo sapiens, HeLa, 72 h): > 100000 nM; Activity (K562 [22]): 39.08%; Activity (K562 [23]): 93.34%; Activity (K562 [24]): 64.31%; Activity (K562 [25]): 3.74%; Activity (K562 [26]): 6.54%; Activity (K562 [27]): 7.94%; IC50 (Jurkat): 30 nM; Activity (K562 [28]): 26.45%; Activity (K562 [29]): 63.83%; Activity (K562 [30]): 10.5%; IC50 (HT-29): 20 nM
